Laboratory results reported in paper PMC2903386 (The Journal of Biological Chemistry, 2010).
Non-standard residues stand in square brackets, D forms with d. Residues, ends and D or L forms follow the SMILES beside them. *: point of attachment. X1 = CC[N+]1=C(C=CC=CC=C2N(CCCCCC(=O)NCCN3C(=O)CC(*)C3=O)c3ccc(S(=O)(=O)O)cc3C2(C)C)C(C)(C)c2cc(S(=O)(=O)[O-])ccc21; Ahx = NCCCCCC(=O)O

Key:
plasmin = plasmin (Homo sapiens, UniProt P00747); experiment: Cleavage by purified plasmin; assay type: in vitro ADME; settings: 5 μM purified Cy5-labeled peptide, 50 nM plasmin, 37 °C, 2 h, 16% Tricine gel
Chain of plasmin (P00747 581-810 limits assumed): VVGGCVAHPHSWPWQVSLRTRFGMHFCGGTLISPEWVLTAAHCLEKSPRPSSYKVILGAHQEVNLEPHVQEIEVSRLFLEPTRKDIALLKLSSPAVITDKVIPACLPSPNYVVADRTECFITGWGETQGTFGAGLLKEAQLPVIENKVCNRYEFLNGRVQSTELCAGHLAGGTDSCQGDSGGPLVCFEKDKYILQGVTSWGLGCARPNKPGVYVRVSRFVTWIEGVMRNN
Chain of plasmin (P00747 97-580 partner limits assumed): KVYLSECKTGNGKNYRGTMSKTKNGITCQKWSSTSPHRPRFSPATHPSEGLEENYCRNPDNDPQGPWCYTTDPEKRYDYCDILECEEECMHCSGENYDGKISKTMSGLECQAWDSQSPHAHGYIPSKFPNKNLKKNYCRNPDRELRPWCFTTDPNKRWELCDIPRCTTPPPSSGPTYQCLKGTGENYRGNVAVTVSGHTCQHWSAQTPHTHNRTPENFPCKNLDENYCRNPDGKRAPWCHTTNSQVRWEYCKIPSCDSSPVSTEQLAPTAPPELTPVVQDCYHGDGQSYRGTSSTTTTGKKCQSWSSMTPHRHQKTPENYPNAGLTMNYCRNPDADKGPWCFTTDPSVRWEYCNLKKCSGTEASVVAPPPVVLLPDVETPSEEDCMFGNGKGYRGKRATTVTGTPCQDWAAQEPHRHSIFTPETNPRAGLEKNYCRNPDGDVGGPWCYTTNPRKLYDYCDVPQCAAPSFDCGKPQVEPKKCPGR
Procedure, shortened: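 Plasmin at 50 nM was incubated with 5 μM purified Cy5-labeled test peptide at 37 °C for 2 h, run alongside 2% tumor, liver or kidney extract digests. Products were resolved on 16% Tricine acrylamide gels and detected by Cy5 fluorescence imaging.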

PyMT mammary tumors = experiment: Fluorescence imaging contrast in PyMT tumor-bearing mice; assay type: in vivo, mouse; settings: PyMT mice, fluorescence imaging 6 h after injection of 10 nmol
Procedure, shortened: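 PyMT transgenic mice bearing spontaneous mammary tumors were anesthetized with ketamine 80 mg/kg plus midazolam 5 mg/kg (1:1) and weighed. They were injected via the tail vein with Cy5 peptide: free peptide 100 μl of 100 μM (10 nmol) or albumin-reactive peptide 100 μl of 30 μM (3 nmol). Maestro imaging (ex 640 ± 24 nm, em >700 nm) was done at 6 h or 48 h, comparing tumor with adjacent normal tissue.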

[1] = Cleavage of Cy5-labeled ACPPs by tumor tissue extract; assay type: in vitro ADME, mouse; settings: 5 μM purified Cy5-labeled peptide, 2% tumor extract, 37 °C, 2 h, 16% Tricine gel
Procedure, shortened: (§1)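 Fresh mouse tissue was gently homogenized in PBS on ice and spun at 14,000 × g for 1 min; the supernatant was used. 5 μM purified Cy5-labeled test peptide was incubated with 2% liver or tumor extract in PBS containing ZnCl2 at 37 °C for 2 h. Cleaved and uncleaved peptide were resolved on 16% Tricine gels and imaged by fluorescence.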

[2] = Cleavage of Cy5-labeled ACPP by liver tissue extract; assay type: in vitro ADME, mouse; settings: 5 μM purified Cy5-labeled peptide, 2% liver extract, 37 °C, 2 h, 16% Tricine gel
Procedure, shortened: as §1

[3] = Tumor standardized uptake value; assay type: in vivo; settings: PyMT, mouse, iv, 10 nmol

Structure (SMILES): CC[N+]1=C(C=CC=CC=C2N(CCCCCC(=O)NCCN3C(=O)CC(SC[C@@H](NC(=O)[C@@H](CCCNC(=N)N)NC(=O)[C@@H](CCCNC(=N)N)NC(=O)[C@@H](CCCNC(=N)N)NC(=O)[C@@H](CCCNC(=N)N)NC(=O)[C@@H](CCCNC(=N)N)NC(=O)[C@@H](CCCNC(=N)N)NC(=O)[C@@H](CCCNC(=N)N)NC(=O)[C@@H](CCCNC(=N)N)NC(=O)[C@@H](CCCNC(=N)N)NC(=O)[C@H](CC(C)C)NC(=O)[C@H](CCCCNC(C)=O)NC(=O)[C@H](CC(C)C)NC(=O)[C@H](CCC(N)=O)NC(=O)[C@H](CC(C)C)NC(=O)[C@H](CCCNC(=N)N)NC(=O)CCCCCNC(=O)[C@@H](CCC(=O)O)NC(=O)[C@@H](CCC(=O)O)NC(=O)[C@@H](CCC(=O)O)NC(=O)[C@@H](CCC(=O)O)NC(=O)[C@@H](CCC(=O)O)NC(=O)[C@@H](CCC(=O)O)NC(=O)[C@@H](CCC(=O)O)NC(=O)[C@@H](CCC(=O)O)NC(=O)[C@H](N)CCC(=O)O)C(N)=O)C3=O)c3ccc(S(=O)(=O)O)cc3C2(C)C)C(C)(C)c2cc(S(=O)(=O)[O-])ccc21 (some centres unmarked) [RLQLK(Ac)L ACPP] (H-[dE][dE][dE][dE][dE][dE][dE][dE][dE][Ahx]RLQLK(Ac)L[dR][dR][dR][dR][dR][dR][dR][dR][dR][dC](X1)-NH2)
- cleavage by plasmin (in words) (plasmin): not cleaved
- Tumor to non-tumor contrast, free peptide (PyMT mammary tumors): less than 3 fold
- cleavage by tumor extracts, comparison with parent (in words) [1]: efficiently cleaved
- cleavage by liver tissue extract compared with parent RLQLKL ACPP (in words) [2]: significantly reduced
- SUV at 6 h [3]: 0.48 ± 0.04 SUV
